Tests used:
[1] = test system: MHCC97L xenograft; assay: MHCC97L subcutaneous xenograft; assay type: in vivo, BALB/c nude mice; details: 14 days
Outline: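 Five-week-old male BALB/c nude mice received MHCC97L cells subcutaneously in the axilla (1 × 10^7 cells in 0.1 mL saline). At 50 mm3 they were randomized to groups and given the test compound in saline by tail vein (10, 20, 30 mg/kg; 0.1 mL/20 g). Tumor volume, calculated as (short diameter)2 × long diameter/2, and body weight were recorded every 2 days. Mice were sacrificed after 14 days; one-way ANOVA with Dunnett's test was used.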

[2] = test system: chick embryo chorioallantoic membrane; assay: Chick chorioallantoic membrane; assay type: in vivo; details: VEGF 0.5 μg, 48 h; n = 5
Outline: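 Fertilized eggs were held at 37 °C and 60% humidity for 5 days and turned 180° every 24 h. On day 6 the shell was opened along the air chamber and sterile rubber rings were placed at the aorta. Test compound in saline (0, 10, 50, 250 μM; 50 μL) was added inside the ring, and eggs were sealed for 48 h. Vascular density was calculated as vessel area/view area from stereomicroscope images.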

Row | Compound | Tumor Inhibition Rate ([1]; PTK787 50 mg/kg, n = 5) [%] | Tumor Weight ([1]; PTK787 50 mg/kg, mean ± SD, n = 5, *** p < 0.001 vs saline) | tumor growth, volume and weight (in words) ([1]; SAIF 10, 20, 30 mg/kg or PTK787 50 mg/kg, vs control) | angiogenesis in CAM, VEGF alone [2]
1 | Clc1ccc(Nc2nnc(Cc3ccncc3)c3ccccc23)cc1 [PTK787] | 88.78 | 0.146 ± 0.049 *** g | decreased MHCC97L transplanted tumor growth and significantly reduced mean tumor volume | 
2 | VEGF |  |  |  | significantly increased neoangiogenesis

From paper PMC10395482 (Heliyon, 2023)
